Results: publication PMC8232391 (Drug Design, Development and Therapy, 2021)

Tests used:
[1] = Stability of DUV in spiked human plasma samples; format: in vitro ADME
[2] = Stability of stock and working standard solutions of DUV; format: physicochemical; details: refrigerator temperature (8°C) for 30 days
Procedure, shortened: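 Stock solutions (1.0 mg mL–1 in acetonitrile) and working standards diluted in mobile phase were held 24 h at room temperature and 30 days refrigerated (below 10°C). They were then analysed by the HPLC-FD method against freshly spiked calibration standards.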

## C[C@H](Nc1ncnc2[nH]cnc12)c1cc2cccc(Cl)c2c(=O)n1-c1ccccc1 [DUV, 8-chloro-2-phenyl-3-[(1S)-1-(7H-purin-6-ylamino)ethyl]isoquinolin-1-one]
[1]; autosampler storage conditions
  Time stable in spiked human plasma: ≥ 48 h
[1]; room temperature on the bench
  Time stable in spiked human plasma: ≥ 6 h
[1]; three freeze–thaw cycles
  Stability in spiked human plasma: stable
[1]; −80°C for 60 days
  Stability in spiked human plasma: stable
[2]
  Stability of stock and working standard solutions: stable
